Source: paper PMC4894453 (Scientific Reports, 2014)
Values after ≈ are worked out from the molar mass of the structure shown. Like-named read-outs stand apart in the source and are kept apart here.

Columns and labels:
[1] = system: Enterococcus faecalis ATCC 33186; test: MIC, microbroth dilution, Enterococcus faecalis; format: cell-based; conditions: for MIC: Enterococcus faecalis; for MIC against Gram-positive bacteria, EF: Enterococcus faecalis ATCC 33186
[2] = system: Streptococcus pyogenes ATCC 700294; test: MIC, microbroth dilution, Streptococcus pyogenes; format: cell-based; conditions: for MIC: Streptococcus pyogenes, ATCC700294, read-out: MIC against Gram-positive bacteria, SP; for MIC against Gram-positive bacteria, SP: Streptococcus pyogenes ATCC 700294, 18–20 h
[3] = system: Streptococcus pneumoniae R6; test: MIC, microbroth dilution, Streptococcus pneumoniae; format: cell-based; conditions: for MIC: Streptococcus pneumoniae, R6, read-out: MIC against Gram-positive bacteria, SPn; for MIC against Gram-positive bacteria, SPn: Streptococcus pneumoniae R6, 18–20 h
How it was run: (§1)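 CLSI microbroth dilution in Mueller-Hinton broth. Test compound at final 200–0.1 μg/ml, diluted from 10 mg/ml DMSO stocks. Plates incubated 18–20 h. MIC is the lowest concentration preventing visible growth.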

[4] = system: Bacillus anthracis sterne; test: microbe, parasite or virus in culture; format: cell-based; conditions: for MIC: Bacillus anthracis, read-out: MIC against Gram-positive bacteria, BA; for MIC against Gram-positive bacteria, BA: 18–20 h
[5] = system: Bacillus subtilis ATCC 23857; test: MIC, microbroth dilution, Bacillus subtilis; format: cell-based; conditions: for MIC: Bacillus subtilis, ATCC23857, read-out: MIC against Gram-positive bacteria, BS; for MIC against Gram-positive bacteria, BS: Bacillus subtilis ATCC 23857, 18–20 h
How it was run: as §1

[6] = system: methicillin-resistant Staphylococcus aureus N315; test: MIC, microbroth dilution, MRSA; format: cell-based; conditions: for MIC: Staphylococcus aureus, MRSA, read-out: MIC against Gram-positive bacteria, MRSA; for MIC against Gram-positive bacteria, MRSA: S. aureus N315, 18–20 h
How it was run: as §1

[7] = Cytotoxicity, CellTiter-Glo viability; format: cell-based; conditions: African green monkey, Vero cells (kidney epithelial cells; ATCC CCL-81)
How it was run: (§2)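 Vero kidney epithelial cells exposed 72 h to test compound (final 200–0.1 μg/ml in DMEM; diluted from 10 mg/ml DMSO stocks). Viability read by CellTiter-Glo luminescence. IC50 is the concentration giving 50% viability loss, from curve fitting. Selectivity index is the cytotoxic IC50 divided by the MIC against S. aureus Newman.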

[8] = system: Vero cells (kidney epithelial cells; ATCC CCL-81); test: Cytotoxicity, CellTiter-Glo viability; format: cell-based; conditions: for Selectivity index: Cytotox IC50/MIC against methicillin-susceptible S. aureus Newman; for Cytotox IC50: Vero kidney cells, 72 h, 50% reduction of viability
How it was run: as §2

[9] = system: panel of clinical relevant Gram-positive pathogens; test: MIC, statements over the Gram-positive panel; format: cell-based; conditions: read-out: MIC over the Gram-positive panel
S. aureus Newman [10] = test: Membrane potential by flow cytometry with DiOC2; format: cell-based, Staphylococcus aureus; conditions: DiOC2(3); for dissipation of the membrane potential: 10 μM, 30 min
How it was run: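 Exponential-phase S. aureus Newman (OD600 ≈ 0.3, Mueller-Hinton II broth) treated with test compound at 100, 10 or 1 μM for 30 min at 37°C. Cells stained 5 min with 30 μM DiOC2(3) and run on flow cytometry (10,000 events, 488 nm excitation, green and red emission). Red/green fluorescence ratio histograms compared. CCCP was the positive control; at least two independent samples.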

S. aureus Newman [11] = test: Membrane permeability by flow cytometry with propidium iodide; format: cell-based, Staphylococcus aureus; conditions: 10 μM, 30 min, concentrations causing dissipation of the membrane potential
How it was run: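 S. aureus Newman grown in Mueller-Hinton II broth to OD600 ≈ 0.3 and exposed to test compound at 10 μM for 30 min. Propidium iodide (10 μM) added for 10 min in the dark. Flow cytometry: 10,000 events, 488 nm excitation, red fluorescence; event histograms compared. Thioridazine at 100 μg/mL served as positive control.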

S. aureus Newman [12] = test: Macromolecular synthesis, radiolabelled precursors; format: cell-based, Staphylococcus aureus; conditions: 1 and 4 × MIC, 20 min
How it was run: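 Three independent S. aureus Newman cultures grown to mid-log phase (OD600 ≈ 0.3), then pulsed with 1 μCi/mL [methyl-3H]thymidine, [5,6-3H]uridine or [4,5-3H]leucine. After 5 min, test compound added at 1 and 4× its Newman MIC for 20 min at 37°C. Cold 10% TCA precipitates collected on GF/C filters, washed with 95% ethanol and counted by scintillation; expressed as relative percent activity. Controls: novobiocin, rifampicin, tetracycline.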

[13] = system: Clostridium difficile BAA 1803; test: MIC, microbroth dilution, anaerobic, Clostridium difficile; format: cell-based; conditions: Brain-heart infusion broth, 24 h, anaerobic; for MIC against Gram-positive bacteria, CD: Clostridium difficile BAA 1803
[14] = system: methicillin-susceptible Staphylococcus aureus Newman; test: MIC, microbroth dilution, MSSA; format: cell-based; conditions: S. aureus Newman; 18–20 h
How it was run: as §1

[15] = system: erythrocytes of defibrinated sheep blood; test: Hemolysis assay; format: cell-based; conditions: sheep erythrocytes 5% in PBS, 37°C, 90 min
How it was run: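 Defibrinated sheep blood spun at 350 rcf for 20 min; plasma and buffy coat discarded. Erythrocytes washed three times in PBS pH 7.4, then made to a 5% v/v suspension. Suspension mixed 1:1 with two-fold serial dilutions of test compound, with Triton X-100 as positive control. Incubated 37°C for 90 min and centrifuged; supernatant OD540 read. Lysis = (sample − blank)/positive control; EC50 from curve fitting.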

Compound	MIC [2]	MIC [3]	MIC [4]	MIC [5]	MIC [6]	Selectivity index [8]	MIC [9]	MIC against Gram-positive bacteria, EF ([1]; Mueller-Hinton broth, 18–20 h)	dissipation of the membrane potential (S. aureus Newman [10])	physical integrity of the S. aureus membrane (propidium iodide uptake) (S. aureus Newman [11])	biosynthesis of DNA, RNA and protein (S. aureus Newman [12])	MIC against Gram-positive bacteria, SP [2]	MIC against Gram-positive bacteria, SPn [3]	MIC against Gram-positive bacteria, BA [4]	MIC against Gram-positive bacteria, BS [5]	MIC against Gram-positive bacteria, CD [13]	MIC against Gram-positive bacteria, MSSA [14]	MIC against Gram-positive bacteria, MRSA [6]	Cytotox IC50 [8]	Hemolysis EC50 [15]	other results
CC(=O)C1=C(O)C(CC(C)C)NC1=O (centres unmarked) [Compound 2, 3-acetyl-4-hydroxy-5-isobutyl-1H-pyrrol-2(5H)-one]	> 200 µg/mL	> 200 µg/mL	> 200 µg/mL	> 200 µg/mL	> 200 µg/mL	1	> 200 µg/mL	–	–	–	–	–	–	–	–	–	–	–	–	–	MIC ([1]; ATCC33186, read-out: MIC against Gram-positive bacteria, EF): > 200 µg/mL; IC50 at 72 h [7]: 217 µg/mL (≈ 1100 µM); effect on the membrane potential (S. aureus Newman [10]; up to 100 μM): failed to affect the membrane potential
C/C(O)=C1\C(=O)C(CC(C)C)N(C(=O)CCCCCc2ccccc2)C1=O (centres unmarked) [Compound 5, (Z)-3-(1-hydroxyethylidene)-5-isobutyl-1-(6-phenylhexanoyl)pyrrolidine-2,4-dione]	3.13 µg/mL (≈ 8.43 µM)	0.78 µg/mL (≈ 2.1 µM)	> 200 µg/mL	1.56 µg/mL (≈ 4.2 µM)	< 0.1 µg/mL	14	–	0.78 µg/mL (≈ 2.1 µM)	slightly lower than reutericyclin	did not disrupt the physical integrity	reduced	–	–	–	–	–	–	–	–	–	fold improvement in activity over reutericyclin ([2]; Strep. pyogenes): 2 fold; fold improvement in activity over reutericyclin ([3]; Strep. pneumoniae): 4 fold; fold improvement in activity over reutericyclin ([6]; MRSA N315): 4 fold
CCCCCCC/C=C/C(=O)N1C(=O)/C(=C(\O)C2CCN(C(=O)OC(C)(C)C)CC2)C(=O)[C@H]1CC(C)C [Compound 10, tert-butyl4-((Z)-((R)-1-((E)-dec-2-enoyl)-5-isobutyl-2,4-dioxopyrrolidin-3-ylidene)(hydroxy)methyl) piperidine-1-carboxylate]	–	–	–	–	–	–	–	0.39 µg/mL (≈ 0.752 µM)	–	–	–	3.13 µg/mL (≈ 6.03 µM)	3.13 µg/mL (≈ 6.03 µM)	0.78 µg/mL (≈ 1.5 µM)	1.56 µg/mL (≈ 3.01 µM)	0.25 µg/mL (≈ 0.482 µM)	0.40 µg/mL (≈ 0.771 µM)	0.2 µg/mL (≈ 0.386 µM)	14.22 µg/mL	61.61 µg/mL	–
CCCCCCC/C=C/C(=O)N1C(=O)/C(=C(\O)c2ccc(F)cc2)C(=O)C1CC(C)C (centres unmarked) [Compound 13, (Z)-1-((E)-dec-2-enoyl)-3-((4-fluorophenyl)(hydroxy)methylene)-5-isobutylpyrrolidine-2,4-dione]	6.25 µg/mL (≈ 14.6 µM)	12.5 µg/mL (≈ 29.1 µM)	0.39 µg/mL (≈ 0.908 µM)	0.39 µg/mL (≈ 0.908 µM)	< 0.1 µg/mL	67	< 1 µg/mL	–	reduced the membrane potential in a manner similar to reutericyclin	did not disrupt the physical integrity	reduced	–	–	–	–	–	–	–	–	–	MIC ([1]; ATCC33186, read-out: MIC against Gram-positive bacteria, EF, Enterococcus faecalis ATCC 33186, Mueller-Hinton broth, 18–20 h): 0.2 µg/mL (≈ 0.466 µM); MIC ([13]; Clostridioides difficile, BAA1803, 24 h, read-out: MIC against Gram-positive bacteria, CD, Clostridium difficile BAA 1803): < 0.03 µg/mL
(Z)-1-((E)-dec-2-enoyl)-3-(1-hydroxyethylidene)-5-isobutylpyrrolidine-2,4-dione [Compound 1, reference compound]	–	–	–	–	–	–	–	0.20 µg/mL	–	did not disrupt the physical integrity	reduced	6.25 µg/mL	3.13 µg/mL	0.20 µg/mL	0.39 µg/mL	0.09 µg/mL	0.78 µg/mL	0.4 µg/mL	7.46 µg/mL	27.87 µg/mL	Cytotox IC50 ([8]; listed as reutericyclin): 7.5 µg/mL; dissipation of the membrane potential (S. aureus Newman [10]; listed as reutericyclin): completely dissipated
